The source of these data is ChEMBL document CHEMBL1153899, “Discovery of benzothiazole derivatives as efficacious and enterocyte-specific MTP inhibitors” (Bioorg Med Chem Lett, 2009).

Data set [1] can be described thus: Half life in Sprague-Dawley rat liver at 100 mg/kg, po. It counts as ADME, organism-based. The arrangement: dose 100 mg/kg, route oral. Put shortly:
(§1)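 Dose-proportionality PK in Sprague–Dawley rats (n = 3) given single oral doses of 3, 10, 30 or 100 mg/kg. Liver and plasma were sampled at 0.5, 1, 2, 4 and 8 h and assayed for drug concentration to derive Cmax, AUC(0–∞) and T1/2.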

A further data set concerns HepG2. As to the kind of experiment: Inhibition of apoB secretion in human HepG2 cells after 40 hrs by ELISA. It counts as functional, cell-based. As to conditions: HepG2, 40 h.
Data set [2] is described as follows: Inhibition of MTP from dog liver microsomes by scintillation counting. Details: species or system Canis lupus familiaris, Microsome.
Data set [3] deals with Mus musculus. Put plainly: Decrease in total food intake in 3-day high fat diet fed C57BL/6 mouse at 10 mg/kg, po daily for 3 days. It counts as functional. Details: scale not given: the % may be the effect or the level left.
Data set [4] deals with Mus musculus. Put plainly: Decrease in body weight in […] at 3 mg/kg, po daily for 3 days. It counts as functional, C57BL/6. Details: scale not given: the % may be the effect or the level left.
The test system of data set [5] is Mus musculus. As to the kind of experiment: Decrease in body weight in 28-day diet-induced obesity C57BL/6 mouse model at 3 mg/kg, po daily for 4 weeks. It counts as functional. Details: scale not given: the % may be the effect or the level left. A digest of the protocol:
(§2)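 C57BL/6 male mice were fed high-fat diet for 4 weeks beforehand to about 40 g and kept on it throughout. Groups of n = 10 were dosed po once daily for 4 weeks at 1 or 3 mg/kg, or vehicle (5% PEG400, 0.25% Tween 80, 94.25% H2O). Food was weighed and replaced with pre-weighed food 3 times weekly. Fed plasma glucose was taken at 2 weeks and insulin at 4 weeks.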

Data set [6] has as its system Mus musculus. Put plainly: Decrease in plasma glucose level in 28-day diet-induced obesity C57BL/6 mouse model at 1 to 3 mg/kg, po daily for 4 weeks measured on week 2. Format: functional, organism-based. A digest of the protocol: as §2
Data set [7] deals with Mus musculus. As to the kind of experiment: Decrease in plasma glucose level in 28-day diet-induced obesity C57BL/6 mouse model at 1 to 3 mg/kg, po daily for 4 weeks. Format: functional, organism-based. Put shortly: as §2
For data set [8], the system named is Mus musculus. Put plainly: Toxicity in 28-day diet-induced obesity C57BL/6 mouse model assessed as liver alanine aminotransferase level at 1 to 3 mg/kg, po daily for 4 weeks. It counts as organism-based. The arrangement: dose 1-3 mg/kg, route oral. As to conditions: in vivo, 672 h. A digest of the protocol: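 C57BL/6 male mice kept on high fat diet 4 weeks before study (body weight about 40 g) and throughout; n = 10, dosed orally once daily for 4 weeks at 1 or 3 mg/kg, vehicle 5% PEG400, 0.25% Tween 80, 94.25% H2O; liver weight and ALT, AST, alkaline phosphatase assessed after 4 weeks.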

The nature of data set [9]: Clearance in Sprague-Dawley rat at 1 mg/kg, iv. It counts as ADME, organism-based. As to conditions: in vivo. Details: dose 1 mg/kg, route intravenous.
Data set [10] in a line: Cmax in Sprague-Dawley rat at 3 mg/kg, po. It counts as ADME, organism-based. The arrangement: dose 3 mg/kg, route oral. As to conditions: in vivo.
Data set [11] is described as follows: AUC (0 to infinity) in Sprague-Dawley rat plasma at 100 mg/kg, po. Details: time infinity, dose 100 mg/kg, route oral. It counts as ADME, organism-based. A digest of the protocol:
as §1

Data set [12] is described as follows: AUC (0 to infinity) in Sprague-Dawley rat liver at 3 mg/kg, po. Format: ADME, organism-based. The arrangement: time infinity, dose 3 mg/kg, route oral. Put shortly: as §1
Data set [13] is described as follows: AUC (0 to infinity) in Sprague-Dawley rat liver at 10 mg/kg, po. Details: time infinity, dose 10 mg/kg, route oral. It counts as ADME, organism-based. A digest of the protocol:
as §1

Data set [14] in a line: AUC (0 to infinity) in Sprague-Dawley rat liver at 30 mg/kg, po. It counts as ADME, organism-based. The arrangement: dose 30 mg/kg, route oral, time infinity. A digest of the protocol:
as §1

The source made the active and inactive calls. The calls are words filed in the database; no cut-off is given here.

`CC(C)c1ccc(-c2ccccc2C(=O)Nc2ccc3nc(C(=O)N[C@H](C(=O)N(C)Cc4ccc(F)cc4)c4ccccc4)sc3c2)cc1`: the half-life in data set [1] was 6.44 h. Also, the half-inhibitory concentration (IC50) with HepG2 is 6.2 nM; in data set [2], 11.2 nM. In addition, the Activity in the data set with Mus musculus [3] is on record as 19%; with Mus musculus [4], 3%; in the data set with Mus musculus [5], 3%; with Mus musculus [8], “Non-toxic”. In addition, the outcome with Mus musculus [6] and with Mus musculus [7] was Active. In data set [9], the clearance was 17.2 mL/min/kg. In data set [10], this molecule showed a peak concentration (Cmax) of 22.2 ng/mL. The AUC(0-inf) in data set [11] amounted to 598 ng·h/mL; in data set [12] it was 1220 ng·h/mL; in data set [13], 2640 ng·h/mL; in [14], 3030 ng·h/mL.
